Test results published in ChEMBL document CHEMBL5303300, “EUbOPEN Chemogenomics Library - Multiplex” (2023).
Where “and” joins values, the source holds several entries; their conditions need not be identical. Equal entries are not always repeated.

Experiments:
[1] = test system: HEK-293T; test: Multiplex assay against HEK293T; format: toxicity, cell-based; conditions: human, number of replicates 2
In short: (§1)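 Phenotypes for tubulin, mitochondrial mass and membrane permeability are expressed as per cents of healthy-nucleus cells. Cells were stained live at seeding with Hoechst33342, BioTracker Green Microtubule Cytoskeleton Dye, MitoTracker Red and Annexin V Alexa Fluor 680, then imaged after compound addition on a CQ1 microscope at 37°C and 5% CO2. Machine-learning gating in CellPathfinder separated Hoechst high-intensity objects from normal cells, divided normal cells by nuclear state (healthy, pyknosed, fragmented) and divided pyknosed cells into mitotic or apoptotic.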

[2] = test system: U2OS; test: Multiplex assay against U2OS; format: toxicity, cell-based; conditions: human, number of replicates 2; in short: as §1
[3] = 24 h, 1 µM, compound concentration 1 uM
[4] = 24 h, 10 µM, compound concentration 10 uM
[5] = 48 h, 1 µM, compound concentration 1 uM
[6] = 48 h, 10 µM, compound concentration 10 uM
[7] = 12 h, 1 µM, compound concentration 1 uM
[8] = 12 h, 10 µM, compound concentration 10 uM

Compound: COc1cc(N2CCN(C)CC2)ccc1Nc1ncc2c(n1)N(C)c1ccccc1C(=O)N2CC(F)(F)F
- Population Mitochondria Different-Phenotype (%) [1, 3]: 8% and 9%
- Population Mitotic Cells (%) [1, 3]: 72% and 67%
- Population Normal (%) [1, 3]: 92%
- Population Pyknosed Nuclei (%) [1, 3]: 5% and 7%
- Population Tubulin-Different-Phenotype (%) [1, 3]: 68%
- Total Cell Count [1, 3]: 1356 and 1127
- Population Apoptotic (%) [1, 4]: 42% and 49%
- Population Fragmented Nuclei (%) [1, 4]: 3% and 4%
- Population Healthy Nuclei (%) [1, 4]: 80% and 83%
- Population Hoechst High Intensity Objects (%) [1, 4]: 6% and 11%
- Population Membrane Permeable-Phenotype (%) [1, 4]: 2% and 1%
- Population Mitochondria Different-Phenotype (%) [1, 4]: 60% and 59%
- Population Mitotic Cells (%) [1, 4]: 57% and 50%
- Population Normal (%) [1, 4]: 93% and 88%
- Population Pyknosed Nuclei (%) [1, 4]: 16% and 12%
- Population Tubulin-Different-Phenotype (%) [1, 4]: 95%
- Total Cell Count [1, 4]: 451 and 561
- Population Fragmented Nuclei (%) [1, 5]: 10% and 14%
- Population Healthy Nuclei (%) [1, 5]: 86% and 82%
- Population Hoechst High Intensity Objects (%) [1, 5]: 11% and 10%
- Population Membrane Permeable-Phenotype (%) [1, 5]: 4% and 6%
- Population Mitochondria Different-Phenotype (%) [1, 5]: 2% and 0%
- Population Mitotic Cells (%) [1, 5]: 82% and 95%
- Population Normal (%) [1, 5]: 88% and 89%
- Population Pyknosed Nuclei (%) [1, 5]: 3%
- Population Tubulin-Different-Phenotype (%) [1, 5]: 51% and 48%
- Total Cell Count [1, 5]: 2136 and 2988
- Population Apoptotic (%) [1, 6]: 50% and 55%
- Population Fragmented Nuclei (%) [1, 6]: 4% and 5%
- Population Healthy Nuclei (%) [1, 6]: 79% and 83%
- Population Hoechst High Intensity Objects (%) [1, 6]: 8% and 11%
- Population Membrane Permeable-Phenotype (%) [1, 6]: 7% and 11%
- Population Mitochondria Different-Phenotype (%) [1, 6]: 37% and 31%
- Population Mitotic Cells (%) [1, 6]: 50% and 44%
- Population Normal (%) [1, 6]: 91% and 88%
- Population Pyknosed Nuclei (%) [1, 6]: 15% and 11%
- Population Tubulin-Different-Phenotype (%) [1, 6]: 91% and 94%
- Total Cell Count [1, 6]: 580 and 656
- Population Apoptotic (%) [2, 7]: 80% and 51%
- Population Fragmented Nuclei (%) [2, 7]: 11% and 4%
- Population Healthy Nuclei (%) [2, 7]: 76% and 82%
- Population Hoechst High Intensity Objects (%) [2, 7]: 0%
- Population Membrane Permeable-Phenotype (%) [2, 7]: 3%
- Population Mitotic Cells (%) [2, 7]: 20% and 48%
- Population Normal (%) [2, 7]: 100% and 99%
- Population Pyknosed Nuclei (%) [2, 7]: 11% and 12%
- Population Tubulin-Different-Phenotype (%) [2, 7]: 21% and 22%
- Population Apoptotic (%) [2, 8]: 64% and 53%
- Population Healthy Nuclei (%) [2, 8]: 45% and 78%
- Population Hoechst High Intensity Objects (%) [2, 8]: 0%
- Population Membrane Permeable-Phenotype (%) [2, 8]: 17% and 28%
- Population Mitochondria Different-Phenotype (%) [2, 8]: 58% and 54%
- Population Mitotic Cells (%) [2, 8]: 35% and 46%
- Population Normal (%) [2, 8]: 100%
- Population Pyknosed Nuclei (%) [2, 8]: 37% and 19%
- Population Tubulin-Different-Phenotype (%) [2, 8]: 88% and 85%
- Population Apoptotic (%) [2, 3]: 66% and 68%
- Population Healthy Nuclei (%) [2, 3]: 69% and 83%
- Population Hoechst High Intensity Objects (%) [2, 3]: 0%
- Population Membrane Permeable-Phenotype (%) [2, 3]: 3% and 1%
- Population Mitochondria Different-Phenotype (%) [2, 3]: 18% and 19%
- Population Mitotic Cells (%) [2, 3]: 33% and 31%
- Population Normal (%) [2, 3]: 100% and 99%
- Population Pyknosed Nuclei (%) [2, 3]: 15% and 13%
- Population Tubulin-Different-Phenotype (%) [2, 3]: 11% and 30%
- Population Apoptotic (%) [2, 4]: 73%
- Population Fragmented Nuclei (%) [2, 4]: 15% and 6%
- Population Healthy Nuclei (%) [2, 4]: 39% and 55%
- Population Hoechst High Intensity Objects (%) [2, 4]: 0%
- Population Membrane Permeable-Phenotype (%) [2, 4]: 30% and 44%
- Population Mitochondria Different-Phenotype (%) [2, 4]: 69% and 73%
- Population Mitotic Cells (%) [2, 4]: 26%
- Population Normal (%) [2, 4]: 100%
- Population Pyknosed Nuclei (%) [2, 4]: 45% and 37%
- Population Tubulin-Different-Phenotype (%) [2, 4]: 92% and 95%
- Population Apoptotic (%) [2, 5]: 66% and 72%
- Population Healthy Nuclei (%) [2, 5]: 62% and 84%
- Population Hoechst High Intensity Objects (%) [2, 5]: 0%
- Population Membrane Permeable-Phenotype (%) [2, 5]: 2% and 3%
- Population Mitochondria Different-Phenotype (%) [2, 5]: 2% and 11%
- Population Mitotic Cells (%) [2, 5]: 33% and 27%
- Population Normal (%) [2, 5]: 100% and 99%
- Population Pyknosed Nuclei (%) [2, 5]: 22% and 12%
- Population Tubulin-Different-Phenotype (%) [2, 5]: 29% and 37%
- Population Apoptotic (%) [2, 6]: 83% and 86%
- Population Fragmented Nuclei (%) [2, 6]: 26% and 11%
- Population Hoechst High Intensity Objects (%) [2, 6]: 2% and 0%
- Population Membrane Permeable-Phenotype (%) [2, 6]: 85% and 66%
- Population Mitochondria Different-Phenotype (%) [2, 6]: 71% and 74%
- Population Mitotic Cells (%) [2, 6]: 16% and 13%
- Population Normal (%) [2, 6]: 97% and 99%
- Population Pyknosed Nuclei (%) [2, 6]: 57% and 34%
- Population Tubulin-Different-Phenotype (%) [2, 6]: 100% and 94%
